Assay outcomes from PubChem.
INS promoter act = activators of insulin promoter-driven GFP, primary screen, imaging, TRM-6 cells, eGFP reporter, cell count; plate-scaled: unstimulated 0, stimulated control 100; activation, % at 2 µM; 130,000 compounds, 0.81% hits; AID 1296, 2008;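 active means activation at 2 µM above a set limit, confirmed on inspection of the cell images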;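 further: share of cells whose green reporter signal exceeds an intensity cutoff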
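System – human fetal islet-derived TRM-6 cells with tamoxifen-inducible insulin promoter–eGFP reporter · Amount – 1,000 cells per well · Schedule – overnight tamoxifen, then two-day compound incubation at 37 °C · Detection – high-content imaging of fixed cells with Hoechst nuclear stain · Read-out – percent cells above green-intensity threshold, converted to percent activation versus plate controls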
An asterisk follows results filed as active. This is one part of a sample in which hits are shown more often than they occur.

SMILES	INS promoter act
CN(C)C(=S)SSC(=S)N(C)C	-100.0
O=C(CCCOc1ccc(Cl)cc1Cl)N1CCC2(CC1)OCCO2	170.8
O=C1NC(=O)N(c2ccc(Br)cc2)C(=O)/C1=C/c1ccsc1	0.0
CC(=O)C1C(=O)NC23CCCCC2C1c1ccccc1O3 (configuration not stated)	231.3
C(#CCN1CCOCC1)COCC#Cc1ccccc1	79.0*
O=C1c2ccccc2C(=O)N1Cc1nc2ccccc2c(=O)n1-c1ccccn1	9.1
Cc1noc(C)c1C(=O)N1CCC2(CC1)OCCO2	-7.9
CCOC(=O)c1c(C)c(P(=S)(N2CCOCC2)N2CCOCC2)n(C)c1C	9.1
O=c1cc(C(F)(F)F)c2cc3c4c(c2o1)CCCN4CCC3	164.4*
CCOP(=O)(OCC)C(NC(=O)C(Cl)Cl)C(Cl)(Cl)Cl (configuration not stated)	8.3
CCC12CN3CCN(CC(C3)/C1=N/NC(N)=O)C2	0.0
CC(=O)C1=C(C)OC(N)=C(C(=O)OC(C)C)C12C(=O)Nc1ccccc12 (configuration not stated)	-100.0
CC(C)C12CN3CCN(CC(C3)/C1=N\O)C2	307.7
CN(CCCCC(=O)/C=N/O)Cc1ccccc1 (tested in a mixture with another compound)	3.7
COc1ccc(C(=O)C(Cc2ccccc2)N(C)C)cc1 (configuration not stated)	3.7
O=c1[nH]c2ccccc2c(=O)n1-c1cccc(Cl)c1	-81.8
C=CCn1c(O)c(C(C)=NCCc2ccccc2)c(=O)[nH]c1=O	0.0
COc1ccc(O)c(C(C)(C)C)c1	-6.7
Cc1cc(C(=O)N2CCC3(CC2)OCCO3)cs1	-3.7
O=C(c1ccc2c(c1)ncn2-c1ccc(F)cc1F)N1CCC2(CC1)OCCO2	485.7*
Cc1c2ccncc2c(C)c2c1[nH]c1ccccc12	354.5*
O=C(Cc1ccccc1)N1CCN(Cc2ccccn2)CC1	270.6
CC1(C)COC(Nc2cccc(Cl)c2)=N1	-3.3
CCN1CC2([N+](=O)[O-])CC=C(Cl)C([N+](=O)[O-])(C1)C2 (configuration not stated)	0.0
CCOc1ccc(-n2c(-c3ccoc3)nc3ccccc3c2=O)cc1	4.3
SMILES	INS promoter act
O=C(Cn1cc(C(=O)c2ccccc2F)c2ccccc21)NC1CC1	127.3
CCN1CCN(c2ncnc3ccc(Br)cc23)CC1	-81.2
C=CCn1c(O)c(C(CC)=NCCc2ccccc2)c(=O)[nH]c1=O	550.0*
Cc1cc2c(C(C)C)c(O)c(O)c(C=O)c2c(O)c1-c1c(C)cc2c(C(C)C)c(O)c(O)c(C=O)c2c1O	-61.9
COCCN1Cc2cc(=O)n3c([nH]c4ccccc43)c2C1=N	109.1
COc1ccc(-c2cc(=Nc3cccc(C(=O)O)c3)c3cc(C)ccc3o2)cc1	-9.1
N#Cc1c(/N=C/c2ccc(O)cc2O)sc2c1C1CCN2CC1	-7.7
O=c1c2ccccc2nc(/C=C/c2ccc([N+](=O)[O-])o2)n1-c1ccc(O)cc1	525.0*
O=C1NC(=O)C(CCc2ccncc2)(Cc2ccc3c(c2)OCO3)C(=O)N1CCc1ccccc1 (configuration not stated)	3.3
COc1ccc(C(=O)C(C)(C)NO)cc1	468.8*
Cc1cccnc1-n1c(-c2ccccc2)nc2ccccc2c1=O	-9.7
CCCCn1c(O)c(C(CC)=NCc2ccc(F)cc2)c(=O)[nH]c1=O	-83.3
O=C(CNC1CCCCC1)N1CCC2(CC1)OCCO2	658.3*
CSc1ncc(/C=C2/C(=O)NC(=O)N(c3ccc(Cl)cc3)C2=O)cn1	260.0*
O=C1NC(=O)C(CCc2ccncc2)(CCc2ccncc2)C(=O)N1C1CCCCC1	0.0
CCC1(CC)C(=O)NC(=Nc2cccc(C(F)(F)F)c2)NC1=O	-3.3
COc1ccc(/C=C2/C(=O)NC(=O)N(c3ccc(C)c(C)c3)C2=O)cc1CN1C(=O)c2ccccc2C1=O	2.0
CN(C)CP(=O)(O)CN(C)C=O	9.1
Cc1ccc(-c2ccc(=O)n(CCC(=O)N3CCC4(CC3)OCCO4)n2)cc1	0.0
FC(F)(F)/C(=N\P(=S)(N1CCOCC1)N1CCOCC1)N1CCOCC1	-9.7
